For data set [1], the system named is Blood. Nature of the data set: Antiinflammatory activity against Sprague-Dawley rat whole blood assessed as suppression of LPS-induced TNFalpha production by ELISA. In kind it is functional, tissue-based. In short, it runs like this: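 Blood from 10-week-old male Sprague-Dawley rats, drawn from the abdominal vein under ether anesthesia into 1.6 mg/mL EDTA. Compound diluted from 10 mM DMSO stock, preincubated with blood for 30 min at 37 °C in 5% CO2. LPS (100 µg/mL solution, 10 µL to 90 µL) added, then 5 h incubation. PBS added, centrifuged, supernatant TNF-α measured by ELISA. IC50 derived for 50% inhibition.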
A general note: ELISA stands for enzyme-linked immunosorbent assay.

For data set [2], the target named is 3',5'-cyclic-AMP phosphodiesterase 4D (Homo sapiens, UniProt Q08499). Nature of the data set: Inhibition of human recombinant PDE4D catalytic domain cloned from human HL60 cells assessed as inhibition of cAMP hydrolysis.
Data set [3] can be described thus: Half life in human liver S9 fraction. In kind it is ADME, subcellular. An outline of the steps: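 Human liver S9 fraction (1 mg protein/mL) in 100 mM potassium phosphate pH 7.4 with NADPH-generating system, preincubated 5 min at 37 °C. Compound added from methanol to 2 µM final, incubated 0, 2 or 10 min at 37 °C, stopped with acetonitrile. Parent remaining quantified by HPLC, UV 314 nm. Half-life obtained as -0.693/k, k from log-linear regression of percent remaining.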

The test system of data set [4] is Mus musculus. Briefly: Reduction of dermatitis in topically administered BALB/c mouse assessed as reduction of TNCB-induced ear swelling. It is filed as functional. The arrangement: scale not given: the % may be the effect or the level left. In short, it runs like this: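 Eight-week-old male BALB/c mice with TNCB-induced dermatitis on the right pinna. 20 mg of 1% compound in vaseline ointment applied topically; diseased controls got plain vaseline during the last week (n = 4). The untreated left pinna served as normal reference. Pinna thickness measured by digital micrometer 6 h after the last application. Percent reduction of swelling (right minus left) calculated relative to the diseased control.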

[5] abbreviates: Rattus norvegicus, Sprague-Dawley, Blood.

This is an account of results in ChEMBL document CHEMBL1152601, “Synthesis and biological evaluation of novel phthalazinone derivatives as topically active phosphodiesterase 4 inhibitors” (Bioorg Med Chem, 2009).

Sequence of 3',5'-cyclic-AMP phosphodiesterase 4D (Q08499 whole entry, the tested form may be a part): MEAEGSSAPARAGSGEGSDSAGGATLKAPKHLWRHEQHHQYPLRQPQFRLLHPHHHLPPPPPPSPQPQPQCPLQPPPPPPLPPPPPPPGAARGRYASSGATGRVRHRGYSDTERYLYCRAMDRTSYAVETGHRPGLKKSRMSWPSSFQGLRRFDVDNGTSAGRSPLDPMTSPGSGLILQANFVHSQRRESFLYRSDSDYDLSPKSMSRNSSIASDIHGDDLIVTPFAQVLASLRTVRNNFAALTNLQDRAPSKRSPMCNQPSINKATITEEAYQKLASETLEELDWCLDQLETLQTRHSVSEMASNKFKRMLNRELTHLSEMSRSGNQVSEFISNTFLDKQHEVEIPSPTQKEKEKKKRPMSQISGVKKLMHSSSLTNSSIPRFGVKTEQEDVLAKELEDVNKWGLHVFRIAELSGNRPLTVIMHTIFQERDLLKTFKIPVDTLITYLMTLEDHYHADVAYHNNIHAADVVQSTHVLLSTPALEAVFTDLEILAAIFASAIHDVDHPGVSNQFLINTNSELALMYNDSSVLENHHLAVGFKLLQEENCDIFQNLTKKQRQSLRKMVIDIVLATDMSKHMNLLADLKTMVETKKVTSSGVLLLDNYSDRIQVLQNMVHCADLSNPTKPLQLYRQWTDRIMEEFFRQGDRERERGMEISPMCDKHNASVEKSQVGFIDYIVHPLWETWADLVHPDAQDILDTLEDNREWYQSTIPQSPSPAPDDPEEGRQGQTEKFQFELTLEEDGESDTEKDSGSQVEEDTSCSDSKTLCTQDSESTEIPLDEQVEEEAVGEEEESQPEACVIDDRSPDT

Consider `COc1ccc(C2=NN(Cc3ccc(CN4CCOCC4)cc3)C(=O)CC2)cc1OC`, for which the figures for the IC50 in data set [1] (setting [5]) and in data set [2] were 442 nM and 45.9 nM, respectively.

On to `COc1ccc(C2=NN(Cc3ccc(CN4CCOCC4)cc3)C(=O)[C@@H]3CC=CC[C@H]23)cc1OC.Cl`, for which the half-life (as a rule, the time needed for the level to fall by half in the phase considered) in data set [3] is 6 min. For the same compound, the half-maximal inhibitory concentration (IC50) – broadly, the midpoint of a concentration-inhibition curve – worked out at 4.2 nM in data set [1] and 0.3 nM in data set [2]. In addition, the Activity in data set [4] is given as 38.5%.

In the case of `COc1ccc(C2=NN(Cc3ccc(CN4CCOCC4)cc3)C(=O)[C@@H]3CC=CC[C@H]23)cc1OC`, the IC50 was determined as 82.2 nM in data set [1] and 8.8 nM in data set [2].

Consider `COc1ccc(C2=NNC(=O)[C@@H]3CC=CC[C@H]23)cc1OC` (racemic), for which the half-maximal inhibitory concentration (IC50) in data set [1] (setting [5]) worked out at 207 nM; in data set [2] it was 85 nM.

`COc1ccc(C2=NN(Cc3ccc(CN4CCOCC4)cc3)C(=O)[C@@H]3CC=CC[C@H]23)cc1OC` (racemic): the IC50 in data set [1] and in data set [2] was 0.9 nM throughout.

For the compound `COc1ccc(C2=NN(Cc3ccccc3CN3CCOCC3)C(=O)[C@@H]3CC=CC[C@H]23)cc1OC` (relative stereo), the results for the IC50 in data set [1] (setting [5]) and in data set [2] were 1 nM and 1.3 nM, respectively. Also, the Activity in data set [4] worked out at 36.8%.

`COc1ccc(C2=NN(C/C=C/Cn3ccnc3)C(=O)[C@@H]3CC=CC[C@H]23)cc1OC` (relative stereo): the IC50 in data set [1] (setting [5]) came out at 0.7 nM; in data set [2] it was 0.4 nM.

Regarding `COc1ccc(C2=NN(Cc3ccc(Cn4ccnc4)cc3)C(=O)[C@@H]3CC=CC[C@H]23)cc1OC` (relative stereo), the concentration for half-maximal inhibition (IC50) stood at 0.5 nM in data set [1] (setting [5]) and 0.7 nM in data set [2].

Turning to `COc1ccc(C2=NN(Cc3ccc(CN4CCN(C)CC4)cc3)C(=O)[C@@H]3CC=CC[C@H]23)cc1OC` (relative stereo), the IC50 was 14.5 nM in data set [1] (setting [5]) and 2 nM in data set [2].

For `COc1ccc(C2=NN(Cc3ccc(CN(C)C)cc3)C(=O)[C@@H]3CC=CC[C@H]23)cc1OC` (relative stereo), the results for the IC50 in data set [1] (setting [5]) and in data set [2] were 34.9 nM and 9.7 nM, respectively.

With `COc1ccc(C2=NN(Cc3ccc(CN4CCC(=O)CC4)cc3)C(=O)[C@@H]3CC=CC[C@H]23)cc1OC` (relative stereo), the half-inhibitory concentration (IC50) is 3 nM in data set [1] (setting [5]) and 0.9 nM in data set [2]. Moreover, the Activity in data set [4] came out at 36.8%.

Consider `COc1ccc(C2=NN(Cc3ccccc3CN3CCOCC3)C(=O)[C@@H]3CCCC[C@H]23)cc1OC` (relative stereo), for which the values for the half-inhibitory concentration (IC50) in data set [1] (setting [5]) and in data set [2] were 4.6 nM and 1 nM, respectively.

With `COc1ccc(C2=NN(CCOCCn3ccnc3)C(=O)[C@@H]3CC=CC[C@H]23)cc1OC` (relative stereo), the IC50 in data set [1] (setting [5]) stood at 9.1 nM; in data set [2], 5.2 nM.

With `COc1ccc(C2=NN(Cc3cccc(CN4CCOCC4)c3)C(=O)[C@@H]3CC=CC[C@H]23)cc1OC` (relative stereo), the half-maximal inhibitory concentration (IC50) in data set [1] (setting [5]) came to 3 nM; in data set [2], 1.4 nM.

Regarding `COc1ccc(C2=NN(Cc3ccc(CN4CCC5(CC4)OCCO5)cc3)C(=O)[C@@H]3CC=CC[C@H]23)cc1OC` (relative stereo), the half-maximal inhibitory concentration (IC50) in data set [1] (setting [5]) came out at 0.9 nM; in data set [2] it was 1.3 nM.

As to `COc1ccc(C2=NN(Cc3ccc(CN4CCOCC4)cc3)C(=O)[C@@H]3C[C@H]23)cc1OC` (relative stereo), the values for the IC50 in data set [1] (setting [5]) and in data set [2] were 119 nM and 16.4 nM, respectively.

In the case of `COc1ccc(C2=NN(Cc3ccc(CN4CCCCC4)cc3)C(=O)[C@@H]3CC=CC[C@H]23)cc1OC` (relative stereo), the IC50 came to 57.1 nM in data set [1] (setting [5]) and 8.2 nM in data set [2].

With `COc1ccc(C2=NN(Cc3ccc(CN4CCOCC4)cc3)C(=O)[C@@H]3CC[C@H]23)cc1OC` (relative stereo), the values for the half-maximal inhibitory concentration (IC50) in data set [1] (setting [5]) and in data set [2] were 44.8 nM and 4.3 nM, respectively.

For the compound `COc1ccc(C2=NN(CC(=O)NCCCn3ccnc3)C(=O)[C@@H]3CC=CC[C@H]23)cc1OC` (relative stereo), the half-inhibitory concentration (IC50) amounted to 112 nM in data set [1] (setting [5]) and 14.3 nM in data set [2].
